ChEMBL document CHEMBL5653605, “Reduced VEGF production, angiogenesis, and vascular regrowth contribute to the antitumor properties of dual mTORC1/mTORC2 inhibitors” (Cancer Res, 2011)
Activity calls are given as the source filed them.

Columns and labels:
mTORC1 = mTORC1 (Homo sapiens, UniProt P42345); assay: Competitive inhibition of mTORC1 immunoprecipitated from human HeLa cells using His-tagged 4E-BP1 as substrate incubated for 30 mins in presence of ATP by chemiluminescence based ELISA
Summary of the method: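 Native mTORC1 or mTORC2 complex immunoprecipitated from HeLa lysates; kinase reaction run at 1 mM ATP.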

[1] = molecular target: Serine/threonine-protein kinase mTOR (Homo sapiens, UniProt P42345); assay: Inhibition of mTOR (unknown origin)
[2] = molecular target: T1, DNA-dependent protein kinase catalytic subunit (Homo sapiens, UniProt P78527); assay: Inhibition of DNA-PK activity (unknown origin) presence of ATP
[3] = molecular target: RAC-alpha serine/threonine-protein kinase (Homo sapiens) (UniProt P31749); assay: Inhibition of AKT phosphorylation at Ser 473 site in serum deprived/insulin stimulated human OVCAR-3 cells harboring PTEN and wild type PI3K preincubated for 2 hrs followed by insulin stimulation and measured immediately by Western blot analysis; type: cell-based; conditions: dose 0.001-10 µM
Mus musculus = assay: In vivo inhibition of S6K phosphorylation in RIP-Tag2 mouse with pancreatic islet cell carcinoma 75 mg/kg, po bid administered via gavage and measured after 7 days by immunohistochemistry; type: functional, organism-based; conditions: time 7.0 day
Summary of the method: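 RIP-Tag2 mice aged 9–10 weeks dosed 75 mg/kg BID by gavage for 7 days, vehicle Labrifil or water; perfusion fixation, 60–80 µm tumor sections immunostained for phospho-4E-BP1, phospho-Akt or phospho-S6K with CD31; fluorescence/confocal imaging; 3–8 mice per group.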

[4] = tested on: Pancreatic islet cell carcinoma; assay: Antitumor activity against pancreatic islet cell carcinoma in RIP-Tag2 mouse assessed as reduction in cell proliferation at 75 mg/kg, po bid administered via gavage and measured after 7 days by immunohistochemistry analysis; type: functional, organism-based; conditions: time 7.0 day
Summary of the method: (§1)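 RIP-Tag2 mice aged 9–10 weeks dosed by gavage BID for 7 days; vehicle Labrifil or water. Mice fixed by vascular perfusion, tumors cut into 60–80 µm sections. Proliferating cells stained for phospho-histone H3 and apoptotic cells for activated caspase-3. Sections imaged by fluorescence/confocal microscopy. Body weight checked daily, fluids given if loss exceeded 10%. 3–8 mice per group, SEM, ANOVA with Fisher PLSD.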

[5] = tested on: Pancreatic islet cell carcinoma; assay: Antitumor activity against pancreatic islet cell carcinoma in RIP-Tag2 mouse assessed as induction of apoptosis by measuring caspase-3 activation at 75 mg/kg, po bid administered via gavage and measured after 7 days by immunohistochemistry analysis; type: functional, organism-based; conditions: time 7.0 day; summary of the method: as §1
[6] = tested on: Pancreatic islet cell carcinoma; assay: Antitumor activity against pancreatic islet cell carcinoma in RIP-Tag2 mouse assessed as reduction in VEGF production by measuring reduction in fluorescence in entire tumor at 75 mg/kg, po bid administered via gavage and measured after 7 days by immunohistochemical staining based confocal microscopic analysis relative to control; type: functional; design: scale not given: the % may be the effect or the level left; conditions: time 7 day
Summary of the method: (§2)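 Treatment began in RIP-Tag2 mice at 9–10 weeks: 75 mg/kg gavage BID for 1, 4 or 7 days, or 20 mg/kg ip QD for 7 days; vehicle Labrifil or water. Tissue fixed by vascular perfusion and 60–80 µm sections stained for VEGF with CD31. VEGF fluorescence intensity measured over whole tumor, tumor cells, or tumor vessels. 3–8 mice/group; ANOVA, Fisher PLSD.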

[7] = tested on: Pancreatic islet cell carcinoma; assay: (§3) Antitumor activity against pancreatic islet cell carcinoma in RIP-Tag2 mouse assessed as reduction in VEGF production by measuring reduction in tumor cell associated fluorescence intensity at 75 mg/kg, po bid administered via gavage and measured after 7 days by immunohistochemical staining based confocal microscopic analysis relative to control; type: functional; design: scale not given: the % may be the effect or the level left; conditions: time 7 day; summary of the method: as §2
[8] = tested on: Pancreatic islet cell carcinoma; assay: as §3, with “tumor vessels” for “tumor cell”, “after 1 to” for “after”; type: functional; design: scale not given: the % may be the effect or the level left; conditions: time 1-7 day; summary of the method: as §2
[9] = tested on: Pancreatic islet cell carcinoma; assay: Antitumor activity against pancreatic islet cell carcinoma in RIP-Tag2 mouse assessed as reduction in VEGF-A expression at 75 mg/kg, po bid administered via gavage and measured after 1 to 7 days by immunoprecipitation based densitometric analysis relative to control; type: functional; design: scale not given: the % may be the effect or the level left; conditions: time 1-7 day
Summary of the method: (§4)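 VEGF in tumor lysates from treated RIP-Tag2 mice (9–10 weeks old at start; 75 mg/kg gavage BID or 20 mg/kg ip QD) measured with mouse angiogenesis antibody arrays, read as pixel density. 3–8 mice/group, SEM; ANOVA with Fisher PLSD.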

[10] = tested on: Pancreatic islet cell carcinoma; assay: Antitumor activity against pancreatic islet cell carcinoma in RIP-Tag2 mouse assessed as reduction in VEGF-B expression at 75 mg/kg, po bid administered via gavage and measured after 1 to 7 days by immunoprecipitation based densitometric analysis; type: functional, organism-based; conditions: time 1-7 day; summary of the method: as §4
[11] = tested on: Pancreatic islet cell carcinoma; assay: Antivascular activity against pancreatic islet cell carcinoma in RIP-Tag2 mouse assessed as reduction in CD31-positive tumor blood vessels at 75 mg/kg, po bid administered via gavage and measured after 1 to 4 days by immunohistochemical staining based fluorescence microscopic analysis; type: functional, organism-based; conditions: time 1-4 day
[12] = tested on: Pancreatic islet cell carcinoma; assay: Antivascular activity against pancreatic islet cell carcinoma in RIP-Tag2 mouse assessed as appearance of empty basement membrane sleeves at 75 mg/kg, po bid administered via gavage and measured after 7 days by immunohistochemical staining based fluorescence microscopic analysis; type: functional, organism-based; conditions: time 7.0 day
Summary of the method: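 For 7 days, RIP-Tag2 mice, 9–10 weeks old, received 75 mg/kg gavage BID, 200 mg/kg gavage QD, or 20 mg/kg ip QD. Perfusion-fixed tumors cut at 60–80 µm and stained for CD31 and type IV collagen basement membrane. Vessel area density from fluorescence images with threshold 30–50; sprouts and empty basement membrane sleeves examined by confocal microscopy. 3–8 mice/group; ANOVA, Fisher PLSD.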

[13] = tested on: Pancreatic islet cell carcinoma; assay: Antivascular activity in pancreatic islet cell carcinoma in RIP-Tag2 mouse assessed as suppression of tumor regrowth by measuring reduction in vessel density at 75 mg/kg, po bid administered via gavage pretreated with OSI-930 for 7 days at 200 mg/kg, po followed by compound administration and measured after 4 days (reference value: 18%); type: functional; design: scale not given: the % may be the effect or the level left; conditions: time 4 day
Summary of the method: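 10-week-old RIP-Tag2 mice given OSI-930 200 mg/kg QD by gavage for 7 days, then 75 mg/kg BID by gavage for 4 days. Mice fixed by vascular perfusion; 60–80 µm tumor sections immunostained for endothelial cells; vessel area density from fluorescence images at threshold 30–50. 3–8 mice per group; ANOVA with Fisher PLSD.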

[14] = tested on: Pancreatic islet cell carcinoma; assay: Additive antitumor activity in pancreatic islet cell carcinoma in RIP-Tag2 mouse assessed as induction of apoptosis by measuring increase in activated caspase-3 level at 100 mg/kg, po bid administered via gavage for 4 days in presence of OSI-930 by immunohistochemistry analysis relative to control; type: functional; conditions: time 4 day
[15] = molecular target: Epidermal growth factor receptor (Homo sapiens, UniProt P00533); assay: Inhibition of EGFR phosphorylation (unknown origin) by cell based assay
Ephrin type-A receptor 2 = Ephrin type-A receptor 2 (Homo sapiens, UniProt P29317); assay: Inhibition of EphA2 phosphorylation (unknown origin) by cell based assay
[16] = molecular target: Proto-oncogene tyrosine-protein kinase Src (Homo sapiens, UniProt P12931); assay: Inhibition of SRC (unknown origin) assessed as reduction in phosphorylated FAK level by cell based assay
[17] = molecular target: T1, DNA-dependent protein kinase catalytic subunit; assay: Inhibition of DNA-PK (unknown origin) assessed as reduction in phosphorylated RPA32 level by cell based assay
[18] = molecular target: Phosphatidylinositol 4,5-bisphosphate 3-kinase catalytic subunit delta isoform (Homo sapiens) (UniProt O00329); assay: Inhibition of PI3Kdelta (unknown origin) at 3 uM by Ambit Kinomescan assay relative to control
[19] = molecular target: Proto-oncogene tyrosine-protein kinase receptor Ret (Homo sapiens) (UniProt P07949); assay: Inhibition of RET (unknown origin) at 3 uM by Ambit Kinomescan assay relative to control
[20] = molecular target: Mitogen-activated protein kinase 10 (Homo sapiens) (UniProt P53779); assay: Inhibition of JNK3 (unknown origin)

T1 sequence (P78527 whole entry): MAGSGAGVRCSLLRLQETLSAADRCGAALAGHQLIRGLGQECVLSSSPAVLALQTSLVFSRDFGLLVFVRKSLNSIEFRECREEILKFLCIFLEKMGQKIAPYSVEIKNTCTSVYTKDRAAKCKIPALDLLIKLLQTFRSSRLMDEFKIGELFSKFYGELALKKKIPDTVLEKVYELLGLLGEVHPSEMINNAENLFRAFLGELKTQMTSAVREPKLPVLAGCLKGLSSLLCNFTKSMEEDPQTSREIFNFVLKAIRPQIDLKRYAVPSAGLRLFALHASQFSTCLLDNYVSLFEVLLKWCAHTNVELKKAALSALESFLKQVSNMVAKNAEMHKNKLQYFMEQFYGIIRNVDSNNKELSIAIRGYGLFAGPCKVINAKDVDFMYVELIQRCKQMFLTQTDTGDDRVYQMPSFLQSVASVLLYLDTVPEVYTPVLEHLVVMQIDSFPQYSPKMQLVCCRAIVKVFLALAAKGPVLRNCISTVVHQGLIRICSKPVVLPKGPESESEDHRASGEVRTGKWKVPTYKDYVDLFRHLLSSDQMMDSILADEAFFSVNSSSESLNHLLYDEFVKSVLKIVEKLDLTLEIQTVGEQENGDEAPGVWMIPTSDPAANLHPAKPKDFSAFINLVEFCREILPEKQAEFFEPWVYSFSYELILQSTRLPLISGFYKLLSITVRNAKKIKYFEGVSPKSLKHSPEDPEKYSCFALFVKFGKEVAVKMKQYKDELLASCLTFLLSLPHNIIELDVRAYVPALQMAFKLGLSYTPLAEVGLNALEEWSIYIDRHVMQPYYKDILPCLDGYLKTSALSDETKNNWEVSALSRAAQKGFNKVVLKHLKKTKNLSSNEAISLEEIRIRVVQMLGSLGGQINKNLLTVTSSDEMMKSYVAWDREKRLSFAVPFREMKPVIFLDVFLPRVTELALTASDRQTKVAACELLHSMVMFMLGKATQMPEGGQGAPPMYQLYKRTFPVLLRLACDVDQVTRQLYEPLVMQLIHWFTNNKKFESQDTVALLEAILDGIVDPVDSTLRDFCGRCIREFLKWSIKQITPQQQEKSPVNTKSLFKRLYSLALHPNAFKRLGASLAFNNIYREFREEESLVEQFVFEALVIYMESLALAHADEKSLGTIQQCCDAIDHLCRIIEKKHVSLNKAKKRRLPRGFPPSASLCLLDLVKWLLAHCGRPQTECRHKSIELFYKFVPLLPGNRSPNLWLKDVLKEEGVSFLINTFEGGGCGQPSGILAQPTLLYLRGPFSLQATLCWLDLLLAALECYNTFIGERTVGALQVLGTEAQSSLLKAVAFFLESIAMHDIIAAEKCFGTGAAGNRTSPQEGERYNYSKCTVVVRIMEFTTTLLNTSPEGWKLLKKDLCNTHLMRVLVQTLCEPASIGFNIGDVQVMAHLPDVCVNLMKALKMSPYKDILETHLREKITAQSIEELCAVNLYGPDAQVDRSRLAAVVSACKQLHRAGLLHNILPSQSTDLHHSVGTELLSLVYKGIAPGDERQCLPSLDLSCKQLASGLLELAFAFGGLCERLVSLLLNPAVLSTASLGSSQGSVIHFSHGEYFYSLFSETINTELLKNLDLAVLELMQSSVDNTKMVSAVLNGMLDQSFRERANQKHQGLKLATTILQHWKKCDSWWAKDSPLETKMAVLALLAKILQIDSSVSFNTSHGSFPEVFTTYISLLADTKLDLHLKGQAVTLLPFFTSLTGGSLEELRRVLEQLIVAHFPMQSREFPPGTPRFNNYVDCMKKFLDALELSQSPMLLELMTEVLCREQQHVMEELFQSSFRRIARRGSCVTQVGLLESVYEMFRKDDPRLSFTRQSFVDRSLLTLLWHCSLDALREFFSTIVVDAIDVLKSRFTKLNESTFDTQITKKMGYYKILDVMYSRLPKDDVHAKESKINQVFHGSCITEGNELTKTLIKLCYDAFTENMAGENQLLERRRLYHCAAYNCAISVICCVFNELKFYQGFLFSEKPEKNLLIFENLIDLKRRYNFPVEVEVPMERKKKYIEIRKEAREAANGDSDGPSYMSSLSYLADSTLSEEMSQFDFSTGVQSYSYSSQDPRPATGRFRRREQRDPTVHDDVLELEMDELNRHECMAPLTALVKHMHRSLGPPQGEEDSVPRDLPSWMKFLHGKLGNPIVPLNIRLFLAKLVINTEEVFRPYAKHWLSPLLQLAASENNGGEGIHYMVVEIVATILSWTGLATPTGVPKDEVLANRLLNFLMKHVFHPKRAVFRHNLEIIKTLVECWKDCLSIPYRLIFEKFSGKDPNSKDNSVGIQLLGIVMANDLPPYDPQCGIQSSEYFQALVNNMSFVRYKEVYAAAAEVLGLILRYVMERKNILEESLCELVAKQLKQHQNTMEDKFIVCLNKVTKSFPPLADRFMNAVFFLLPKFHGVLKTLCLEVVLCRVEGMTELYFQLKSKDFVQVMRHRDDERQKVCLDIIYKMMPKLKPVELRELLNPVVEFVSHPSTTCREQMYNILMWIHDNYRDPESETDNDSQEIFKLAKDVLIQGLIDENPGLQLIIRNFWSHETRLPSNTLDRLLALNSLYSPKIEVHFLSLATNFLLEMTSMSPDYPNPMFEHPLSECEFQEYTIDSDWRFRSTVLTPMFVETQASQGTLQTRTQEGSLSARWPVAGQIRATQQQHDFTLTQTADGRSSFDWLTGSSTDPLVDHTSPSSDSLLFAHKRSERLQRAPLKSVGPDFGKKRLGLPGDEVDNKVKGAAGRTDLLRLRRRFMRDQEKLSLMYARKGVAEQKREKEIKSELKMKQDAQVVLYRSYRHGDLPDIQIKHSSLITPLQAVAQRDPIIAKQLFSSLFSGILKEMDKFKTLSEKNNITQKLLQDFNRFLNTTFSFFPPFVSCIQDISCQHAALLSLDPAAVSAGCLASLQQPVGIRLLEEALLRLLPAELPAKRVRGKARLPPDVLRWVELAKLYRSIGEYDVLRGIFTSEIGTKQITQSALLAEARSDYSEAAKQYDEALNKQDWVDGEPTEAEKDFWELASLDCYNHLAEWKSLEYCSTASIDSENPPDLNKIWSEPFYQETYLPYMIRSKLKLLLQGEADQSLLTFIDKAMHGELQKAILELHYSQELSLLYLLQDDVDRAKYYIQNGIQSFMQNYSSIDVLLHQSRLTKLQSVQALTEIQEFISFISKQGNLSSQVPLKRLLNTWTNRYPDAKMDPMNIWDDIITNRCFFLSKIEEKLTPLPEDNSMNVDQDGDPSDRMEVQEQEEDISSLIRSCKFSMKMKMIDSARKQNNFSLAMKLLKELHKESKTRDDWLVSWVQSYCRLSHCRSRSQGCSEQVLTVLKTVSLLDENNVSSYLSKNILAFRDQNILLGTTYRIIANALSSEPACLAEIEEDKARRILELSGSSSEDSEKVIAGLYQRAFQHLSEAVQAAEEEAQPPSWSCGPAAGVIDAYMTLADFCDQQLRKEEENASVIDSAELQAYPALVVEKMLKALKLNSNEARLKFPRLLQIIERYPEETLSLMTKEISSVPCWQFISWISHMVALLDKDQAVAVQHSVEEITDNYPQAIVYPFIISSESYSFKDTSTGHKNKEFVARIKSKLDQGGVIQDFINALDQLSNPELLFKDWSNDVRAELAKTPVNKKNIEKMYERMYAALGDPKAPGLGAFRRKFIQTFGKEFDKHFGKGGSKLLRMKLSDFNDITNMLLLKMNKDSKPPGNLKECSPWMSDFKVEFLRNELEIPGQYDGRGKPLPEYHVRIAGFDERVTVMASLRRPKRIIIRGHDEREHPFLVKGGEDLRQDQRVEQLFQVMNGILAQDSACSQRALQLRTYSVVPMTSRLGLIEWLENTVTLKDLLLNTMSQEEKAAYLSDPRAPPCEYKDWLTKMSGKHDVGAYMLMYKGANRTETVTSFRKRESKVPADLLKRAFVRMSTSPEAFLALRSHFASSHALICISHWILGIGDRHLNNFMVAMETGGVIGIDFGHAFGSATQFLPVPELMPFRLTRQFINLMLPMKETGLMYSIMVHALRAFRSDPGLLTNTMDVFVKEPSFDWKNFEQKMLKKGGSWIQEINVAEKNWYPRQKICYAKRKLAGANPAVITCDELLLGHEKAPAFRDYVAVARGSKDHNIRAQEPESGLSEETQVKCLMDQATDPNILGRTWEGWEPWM
Proto-oncogene tyrosine-protein kinase Src, sequence (P12931 2-536 limits assumed): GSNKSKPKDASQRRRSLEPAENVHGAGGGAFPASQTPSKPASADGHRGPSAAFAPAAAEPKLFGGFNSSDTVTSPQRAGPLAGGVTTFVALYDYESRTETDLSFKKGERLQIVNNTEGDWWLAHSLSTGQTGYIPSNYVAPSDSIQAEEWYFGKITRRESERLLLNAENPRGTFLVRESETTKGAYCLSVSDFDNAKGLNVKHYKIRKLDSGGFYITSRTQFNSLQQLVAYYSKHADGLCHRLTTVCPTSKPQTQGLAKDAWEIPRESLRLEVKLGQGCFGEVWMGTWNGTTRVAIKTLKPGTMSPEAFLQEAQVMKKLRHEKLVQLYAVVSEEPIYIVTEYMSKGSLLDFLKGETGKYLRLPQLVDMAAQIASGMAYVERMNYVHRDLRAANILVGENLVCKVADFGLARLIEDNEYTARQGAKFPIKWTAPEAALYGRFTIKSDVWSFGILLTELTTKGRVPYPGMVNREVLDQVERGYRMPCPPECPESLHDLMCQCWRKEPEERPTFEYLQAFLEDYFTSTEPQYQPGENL
RAC-alpha serine/threonine-protein kinase (Homo sapiens), sequence (P31749 whole entry): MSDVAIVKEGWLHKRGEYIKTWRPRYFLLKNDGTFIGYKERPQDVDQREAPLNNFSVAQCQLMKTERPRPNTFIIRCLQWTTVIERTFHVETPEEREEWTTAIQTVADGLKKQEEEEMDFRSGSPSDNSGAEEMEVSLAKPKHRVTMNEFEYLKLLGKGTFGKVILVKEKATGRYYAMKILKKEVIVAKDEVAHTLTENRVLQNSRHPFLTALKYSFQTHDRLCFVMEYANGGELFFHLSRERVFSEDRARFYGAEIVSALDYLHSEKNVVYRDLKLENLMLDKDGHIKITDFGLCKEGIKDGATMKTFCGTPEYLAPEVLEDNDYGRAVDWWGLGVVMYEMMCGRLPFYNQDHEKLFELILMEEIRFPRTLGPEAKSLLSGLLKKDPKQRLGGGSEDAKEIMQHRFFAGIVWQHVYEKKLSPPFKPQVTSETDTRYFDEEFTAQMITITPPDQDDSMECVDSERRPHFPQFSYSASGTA

## Nc1nccn2c1c(-c1cc3cccc(Cl)c3[nH]1)nc2[C@H]1CC[C@H](C(=O)O)CC1
mTORC1
  IC50: 0.029 µM
[1]
  IC50: 0.011 µM
[2]
  IC50: 3.2 µM
[3]
  inhibition: Dose-Dependent Effect
Mus musculus
  inhibition: Active
[4]
  Activity: Active
[5]
  Activity: Active
[6]
  Activity: 45%
[7]
  Activity: 65%
[8]
  Activity: 48%
[9]
  Activity: 72%
[10]
  Activity: inactive
[11]
  Activity: inactive
[12]
  Activity: inactive
[13]
  Activity: 40%
[14]
  Activity: 700%
[15]
  IC50: > 40 µM
Ephrin type-A receptor 2
  IC50: > 40 µM
[16]
  IC50: > 40 µM
[17]
  IC50: > 40 µM
[18]
  inhibition: > 90%
[19]
  inhibition: > 90%
[20]
  inhibition: Active
